≈ marks a conversion by molar mass, not a printed value. Calls of active or inactive are those of the source. Unless noted, the rule behind the calls is not given here.
Legend:
Enterococcus faecalis [1] = test: Antibacterial activity against Enterococcus faecalis ATCC 29212 by CLSI M07-A8 method; type: functional
Method in brief: (§1)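 Broth microdilution MIC run per CLSI M07-A8 (2009).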

Enterococcus faecium = test: Antibacterial activity against Enterococcus faecium 7130724 by CLSI M07-A8 method; type: functional; method in brief: as §1
Staphylococcus aureus [2] = test: Antibacterial activity against methicillin-resistant Staphylococcus aureus isolate A4.018 by CLSI M07-A8 method; type: functional
Streptococcus pyogenes = test: Antibacterial activity against Streptococcus pyogenes ATCC BAA-595 by CLSI M07-A8 method; type: functional; method in brief: as §1
Staphylococcus aureus [3] = test: Antibacterial activity against Staphylococcus aureus ATCC 49951 infected in CD1 mouse assessed as protection against bacterial infection administered 5 hrs post infection measured on day 5; type: functional
Method in brief: (§2)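 Mouse lethal systemic infection: ip injection of 1 × 10^8 cfu/mouse (10−100× minimal lethal dose), E. faecalis in 50% sterile rat fecal extract, S. aureus in 0.9% NaCl. Therapy by tail-vein bolus at several doses, six mice per group. Started immediately for E. faecalis; at 1 and 5 h post-inoculation for S. aureus.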

Enterococcus faecalis [4] = test: Antibacterial activity against Enterococcus faecalis isolate NB04025 infected in CD1 mouse assessed as protection against bacterial infection administered immediately after infection measured on day 5; type: functional; conditions: isolate NB04025, 120 h; method in brief: as §2
[5] = Cmax in Sprague-Dawley rat at 1 mg/kg, iv bolus; type: ADME, organism-based; set-up: dose 1 mg/kg, route intravenous; conditions: in vivo
Method in brief: (§3)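 Male Sprague−Dawley rats (220−270 g, ~6−10 weeks) with dual jugular vein cannulae, fasted overnight and for 8 h post-dose, given iv bolus (N = 2 or 3). Blood was collected into K2EDTA tubes and plasma was obtained. Plasma was protein-precipitated with acetonitrile containing glyburide internal standard, then analysed by LC−MS/MS (C18, 0.1% formic acid water/acetonitrile gradient).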

[6] = Cmax in Sprague-Dawley rat at 25 mg/kg, iv bolus; type: ADME, organism-based; set-up: dose 25 mg/kg, route intravenous; conditions: in vivo; method in brief: as §3
Rattus norvegicus [7] = test: Cmax in Sprague-Dawley rat at 75 mg/kg, iv bolus; type: ADME, organism-based; set-up: dose 75 mg/kg, route intravenous; conditions: in vivo; method in brief: as §3
[8] = AUC in Sprague-Dawley rat at 1 mg/kg, iv bolus; type: ADME, organism-based; set-up: dose 1 mg/kg, route intravenous; conditions: plasma; method in brief: as §3
[9] = AUC in Sprague-Dawley rat at 25 mg/kg, iv bolus; type: ADME, organism-based; set-up: dose 25 mg/kg, route intravenous; conditions: plasma; method in brief: as §3
[10] = AUC in Sprague-Dawley rat at 75 mg/kg, iv bolus; type: ADME, organism-based; set-up: dose 75 mg/kg, route intravenous; conditions: plasma; method in brief: as §3
[11] = Volume of distribution at steady state in Sprague-Dawley rat at 1 mg/kg, iv bolus; type: ADME, organism-based; set-up: dose 1 mg/kg, route intravenous; conditions: in vivo, read-out: Vdss; method in brief: as §3
[12] = Volume of distribution at steady state in Sprague-Dawley rat at 25 mg/kg, iv bolus; type: ADME, organism-based; set-up: dose 25 mg/kg, route intravenous; conditions: in vivo, read-out: Vdss; method in brief: as §3
[13] = Volume of distribution at steady state in Sprague-Dawley rat at 75 mg/kg, iv bolus; type: ADME, organism-based; set-up: dose 75 mg/kg, route intravenous; conditions: in vivo, read-out: Vdss; method in brief: as §3
[14] = Clearance in Sprague-Dawley rat at 1 mg/kg, iv bolus; type: ADME, organism-based; set-up: dose 1 mg/kg, route intravenous; conditions: in vivo; method in brief: as §3
[15] = Clearance in Sprague-Dawley rat at 25 mg/kg, iv bolus; type: ADME, organism-based; set-up: dose 25 mg/kg, route intravenous; conditions: in vivo; method in brief: as §3
[16] = Clearance in Sprague-Dawley rat at 75 mg/kg, iv bolus; type: ADME, organism-based; set-up: dose 75 mg/kg, route intravenous; conditions: in vivo; method in brief: as §3
[17] = Plasma protein binding in Sprague-Dawley rat; type: ADME, cell-free; conditions: read-out: PPB
Method in brief: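 Rat plasma protein binding was determined in triplicate by rapid equilibrium dialysis. Samples were quantified by LC−MS/MS after acetonitrile precipitation with glyburide internal standard.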

[18] = Oral bioavailability in Sprague-Dawley rat; type: ADME, organism-based; conditions: in vivo
Staphylococcus aureus [19] = test: Antibacterial activity against Staphylococcus aureus ATCC 01001 infected in thigh of CD1 mouse assessed as prevention of colony formation at 80 to 320 mg/kg, ip administered 2 hrs post infection measured after 12 hrs; type: functional, organism-based
Method in brief: (§4)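 Female CD1 mice (21−25 g), made neutropenic with cyclophosphamide ip at 150 mg/kg (day −4) and 100 mg/kg (day −1). Left thigh infected im with 0.05 mL S. aureus ATCC 01001 (7.5 × 10^5 cfu/thigh), grown 16 h at 36 °C in cation-supplemented Mueller Hinton. Treatment given 2 h post-infection, four mice per group. At 12 or 24 h thighs were excised, homogenized in 0.9% NaCl, serially diluted and plated on blood agar for cfu.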

Staphylococcus aureus [20] = test: Antibacterial activity against Staphylococcus aureus ATCC 01001 infected in thigh of CD1 mouse assessed as prevention of colony formation at 80 to 320 mg/kg, ip administered 2 hrs post infection measured after 24 hrs; type: functional, organism-based; method in brief: as §4
Staphylococcus aureus [21] = test: Bacteriostatic activity against Staphylococcus aureus ATCC 01001 infected in thigh of CD1 mouse assessed as prevention of colony formation at 40 mg/kg, ip administered 2 hrs post infection measured after 12 hrs; type: functional, organism-based; set-up: dose 40 mg/kg; method in brief: as §4
Staphylococcus aureus [22] = test: Bacteriostatic activity against Staphylococcus aureus ATCC 01001 infected in thigh of CD1 mouse assessed as prevention of colony formation at 80 mg/kg, ip administered 2 hrs post infection measured after 24 hrs; type: functional, organism-based; set-up: dose 80 mg/kg; method in brief: as §4
Rattus norvegicus [23] = test: Dose normalized AUC in Sprague-Dawley rat at 1 mg/kg, iv bolus; type: ADME, organism-based; set-up: dose 1 mg/kg, route intravenous; conditions: in vivo; method in brief: as §3
Rattus norvegicus [24] = test: Dose normalized AUC in Sprague-Dawley rat at 25 mg/kg, iv bolus; type: ADME, organism-based; set-up: dose 25 mg/kg, route intravenous; conditions: in vivo; method in brief: as §3
Rattus norvegicus [25] = test: Dose normalized AUC in Sprague-Dawley rat at 75 mg/kg, iv bolus; type: ADME, organism-based; set-up: dose 75 mg/kg, route intravenous; conditions: in vivo; method in brief: as §3
[26] = Chemical stability of the compound in 15% v/v NaOH, 5% PEG-300, 0.9% saline, 55% v/v water at pH 7.2 to 7.8; type: physicochemical; conditions: buffer
Streptococcus pneumoniae = test: Antibacterial activity against Streptococcus pneumoniae by CLSI M07-A8 method; type: functional, organism-based; method in brief: as §1

Work on `CNC(=O)C[C@@H]1NC(=O)c2csc(n2)-c2ccc(-c3nc(NC(=O)[C@H]4CC[C@H](C(=O)O)CC4)cs3)nc2-c2csc(n2)-c2csc(n2)[C@H]([C@@H](O)c2ccccc2)NC(=O)CNC(=O)c2nc(sc2COC)[C@H](C(C)C)NC(=O)c2nc1sc2C` yielded an MIC (Enterococcus faecalis [1]) of 0.06 µg/mL (≈ 0.048 µM), an MIC (Enterococcus faecium) of 0.06 µg/mL (≈ 0.048 µM) and an MIC (Staphylococcus aureus [2]) of 0.125 µg/mL (≈ 0.1 µM). It also gave an MIC (Streptococcus pyogenes) of 4 µg/mL (≈ 3.2 µM), an ED50 (Staphylococcus aureus [3]) of 5.2 mg/kg and an ED50 (Enterococcus faecalis [4]) of 0.6 mg/kg. It also gave a Cmax [5] of 5 µM, a Cmax [6] of 320 µM and a Cmax (Rattus norvegicus [7]) of over 1000 µM. It also gave an AUC [8] of 3 µM·h, an AUC [9] of 343 µM·h and an AUC [10] of 2860 µM·h. It also gave a Vd [11] of under 0.1 L/kg, a Vd [12] of under 0.1 L/kg and a Vd [13] of under 0.1 L/kg. It also gave a clearance [14] of 6.7 mL/min/kg, a clearance [15] of 1 mL/min/kg and a clearance [16] of 0.4 mL/min/kg. The fraction unbound [17] was under 0.01, the bioavailability [18] was under 0.1% and the Activity (Staphylococcus aureus [19]) was “Active”. The Activity (Staphylococcus aureus [20]) was “Active”, the Activity (Staphylococcus aureus [21]) was “Active” and the Activity (Staphylococcus aureus [22]) was “Active”. The AUC/dose (Rattus norvegicus [23]) was 3 µM·h/mg/kg, the AUC/dose (Rattus norvegicus [24]) was 13.7 µM·h/mg/kg and the AUC/dose (Rattus norvegicus [25]) was 38.2 µM·h/mg/kg. The Stability [26] was over 1 weeks and the Activity (Streptococcus pneumoniae) was “Active”.
